# ChEMBL document CHEMBL4513216, “Probing the Open Global Health Chemical Diversity Library for Multistage-Active Starting Points for Next-Generation Antimalarials” (ACS Infect Dis, 2020)
# Test: Toxicity liver stage against HepG2, at 10uM
# Type: cell-based
# Parameters: test concentration 10 uM, cell line HepG2-A16-CD81EGFP
# Settings: human, HepG2-A16-CD81EGFP cells; read-out: INHIBITION
# Outline: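 Uninfected HepG2-A16-CD81EGFP cells, 3 × 10^3 per well, 1536-well, plated on prespotted compound at 10 μM final, parasite-free screening media added to match infected plates; puromycin 10 μM positive, DMSO 0.5% negative; run in parallel with 48 h PbLuc assay at 37 °C, 5% CO2; viability by CellTiter-Glo luminescence, normalized to controls.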
row,SMILES,cytotoxicity at 10 µM
1,CC(C)(CNC(=O)OC(C)(C)C)NC(=O)C1CC(=O)N(C2CC2)C1 (configuration not stated),14.3%
2,Cc1nc(COC(=O)c2cccc3c2OCCO3)no1,5.55%
3,CN(C)CCN1C(=O)C[C@@H]2[C@@H]1CCN2S(=O)(=O)c1ccccc1,-7.52%
4,O=C(c1cc(Br)c[nH]1)N1CCN(Cc2ccco2)CC1,-64.2%
5,Oc1cccc(C2CN(c3nnc(C4CC4)s3)CCO2)c1 (configuration not stated),1.07%
6,Cc1csc(CN(C)c2cc(C)nc3c(C)c(C)nn23)n1,-2.96%
7,CN(C)CC1(O)CCN(C(=O)c2cnc(CN3CCCC3)s2)C1 (configuration not stated),0.245%
8,CCCNC(=O)CN1CCC(NCc2c(C)nn(C)c2OC)CC1,-5.32%
9,CC(Nc1cccc(CN2CCOC2=O)c1)C(=O)Nc1ccccc1 (configuration not stated),-6.42%
10,CCCn1cc(CNCC(c2ccc(C)s2)N2CCOCC2)cn1 (configuration not stated),-0.248%
11,CC(C)(NC(=O)Cc1ccccc1F)C(C)(C)C(=O)O,-9.1%
12,C=C(Cl)CN(C)C1CCN(CCc2ccccn2)CC1,-2.93%
13,O=S(=O)(c1cccnc1)N1CCN(CC(O)c2ccccc2)CC1 (configuration not stated),0.871%
14,O=C(CC1CC1)NC[C@]12COC[C@H]1CN(c1ncc(F)cn1)C2,-141%
15,O=C(NCC1CC1)C1=NOC2(CCN(Cc3ccsc3)C2)C1 (configuration not stated),1.47%
16,CC(C)NC(=O)c1nc(Cn2c(C(F)(F)F)nc3ccccc32)no1,20.7%
17,CCOc1nnc(CN2CCN(CCOC)CC2)s1,-12.1%
18,COC(=O)C1CCN(C(=O)Cn2nc(C)nc2-c2ccccc2)CC1,-0.159%
19,Cc1nnc(NC(=O)NCc2cc(F)cc(F)c2)s1,-6.07%
20,O=C(Nc1ccc2c(c1)OC1(CCCCC1)O2)c1ccc(=O)[nH]n1,14.1%
21,CC(NC(=O)c1cccc(CN2CCN(C)CC2)c1)c1ccccn1 (configuration not stated),-13.5%
22,COC(=O)c1ccc2ccn(CC3CCCCO3)c(=O)c2c1 (configuration not stated),-0.551%
23,CNC(=O)[C@@H]1CN(C(=O)CCOC)C[C@H]1c1ccnc(N2CCCC2)n1,-3.43%

row,SMILES,cytotoxicity at 10 µM
1,CCOc1ccc(C#N)cc1NCC(=O)OC,-19.2%
2,O=C1CC[C@@H](CN(Cc2ccncc2)Cc2nc(-c3cccs3)no2)N1,-10.7%
3,CN(CCC(=O)NC1CC1)Cc1ccc(Cl)s1,7.83%
4,Cc1n[nH]c(C)c1NC(=O)NCc1ccccn1,1.85%
5,OC1(CN2CCCCC2)CCN(c2nccc(C(F)(F)F)n2)C1 (configuration not stated),-7.07%
6,CC(C)N1CCC(Cc2cncc(-c3ccccc3C(=O)O)n2)C1 (configuration not stated),-10%
7,CN(C)Cc1nnc(C2CCCN(Cc3ccc(Cl)s3)C2)n1C (configuration not stated),-11.1%
8,OCCNc1nccc(-c2c[nH]nc2-c2cccnc2)n1,-8.22%
9,Cc1cnn(CC2CCCCN2C(=O)Cc2cn3ccsc3n2)c1 (configuration not stated),-5.5%
10,CNC(=O)C1CCCN1C(=O)NCCCc1cccc(F)c1 (configuration not stated),2.75%
11,Cn1c(N)nnc1SCc1ccc(Cl)cc1Br,1.48%
12,CCn1cc(CN2CCC(c3ncc(Cl)cc3S(C)(=O)=O)CC2)c(C)n1,5.68%
13,CN1C[C@H](NC(=O)c2cscn2)[C@@H]2OCCC[C@@H]21,-112%
14,CCO[C@H]1COC[C@@H]1NC(=O)c1c[nH]nc1C1CCCCC1,-3.13%
15,Cc1cc(N(C)CCN(C)C)n2nc(C)cc2n1,7.77%
16,Cc1ccc(NC2CCN(C(=O)c3cccnc3N(C)C)CC2)nn1,-12.1%
17,CN(C(=O)CN1CCCC1c1cnn(C)c1)C1(C#N)CCCCC1 (configuration not stated),1.41%
18,CCN1CCCC1CN(Cc1cc[nH]n1)CC1CCN(CCOC)CC1 (configuration not stated),-5.14%
19,CC(C)CNC(=O)CNC(=O)c1nc(Cc2c(Cl)cccc2Cl)no1,9.11%
20,O=C(OC1CCC1)c1ncccc1C(F)(F)F,10.6%
21,Cc1ccc(C(=O)N(Cc2cccc(F)c2)C2CC2)c(=O)[nH]1,-4.86%
22,CCCOc1cc(C)ccc1NC(=O)N(C)C,-4.59%
23,CN(C)C(=O)[C@@H]1CCO[C@@H]2CCN(CCc3ccccc3)C[C@@H]21,-9.55%

row,SMILES,cytotoxicity at 10 µM
1,Cc1cccc(CN2CCN(C(=O)c3cnc(C)[nH]c3=O)CC2)c1,-3.32%
2,CN(CCOc1cccc(CN)c1)C1CCOCC1,-1.35%
3,CCC(CO)N(Cc1cccs1)C(=O)Cc1ccncc1 (configuration not stated),-9.67%
4,CC(C)n1nc(CN2CCCC2)c2c1CN(CC1CC1)CC2,2.53%
5,CS(=O)(=O)N1Cc2ccccc2CC2(CCN(Cc3ccncc3)C2)C1 (configuration not stated),4.59%
6,COc1ccc2[nH]nc(CN3CCN(Cc4cccc(F)c4)CC3)c2c1,-8.14%
7,Cc1nccn1-c1ccc(NC(=O)C2CCCN2Cc2c[nH]cn2)cc1 (configuration not stated),-15.2%
8,COc1cc(CCO)c(OC)c2c1OCO2,-5.6%
9,CCCn1nnc(NCc2ccccc2OCc2ccc(Cl)cc2)n1,2.76%
10,CN1C(=O)C2(CCCN(C(=O)c3ccc(=O)n(C)n3)C2)c2ccccc21 (configuration not stated),4.65%
11,COc1ccccc1C(C)CC(=O)N1CC[C@H](O)C1 (some centres not stated),-55.7%
12,Cc1cnccc1N1CCCN(C(=O)CCCc2cn[nH]c2)CC1,-30.3%
13,CC1CCN(CCCNS(=O)(=O)Cc2ccccc2F)CC1,-8.79%
14,CC(C)CN1CCc2[nH]cnc2C12CCN(C(=O)c1cc[nH]n1)CC2,0.363%
15,CC(C)C1CN(C(=O)c2cc(=O)[nH]c(=O)[nH]2)CCC(=O)N1CC1CC1 (configuration not stated),1.08%
16,CC(C)n1ncc2cc(NC(=O)N3CCC(C(N)=O)C3)cnc21 (configuration not stated),-1.85%
17,CN1CCN(C(=O)CCn2c(C(F)(F)F)cc3cccnc32)CC1,-31.9%
18,Cn1ccc(CN2CCCC23CCN(Cc2nccn2C)CC3)n1,-109%
19,CC(C)n1cc(CN2CCCN(C(=O)c3ccc[nH]3)CC2)cn1,3.59%
20,O=C(Cc1cccc(F)c1)N1C[C@H]2CN(Cc3cccnc3)C[C@H]2C1,0.0515%
21,O=C(CN1CCCC1c1cccs1)N1CCc2sccc2C1 (configuration not stated),-17%
22,COCCc1noc(CN2CCCC2Cn2cccn2)n1 (configuration not stated),-0.206%
23,O=C(c1ccc(C2CCCN2C(=O)c2cscn2)s1)N1CCSCC1 (configuration not stated),-4.31%

row,SMILES,cytotoxicity at 10 µM
1,CCC(NCc1cccc(Cl)c1)c1ccccc1OCC(=O)NC (configuration not stated),-2.65%
2,COc1ccc(CN(Cc2cncn2C)CC2CCCO2)cc1 (configuration not stated),-4.47%
3,O=C(Cc1cccs1)Nc1cnn(C2CCOCC2)c1,-0.779%
4,Cc1nccn1-c1cc(CNC(=O)C2CCCO2)ccn1 (configuration not stated),-7.81%
5,CC(C)c1cccc(NC(=O)Cn2c(=O)n(C)c(=O)c3sccc32)c1,42%
6,COc1ccc(Oc2ccc(C(F)(F)F)cn2)cc1CN1CCCC1,-5.62%
7,O=C(c1ccncc1)N1CC[C@H]2[C@H]1CCN2S(=O)(=O)C1CC1,-126%
8,CCn1c(CN(C)C)nnc1C1CCN(Cc2cccc(F)c2F)CC1,1.49%
9,COc1ccc(CN(C)C2CSCCSC2)c2cccnc12,31.7%
10,CCc1nc(CN2CCCN(C(=O)COC)CC2)cs1,-18.9%
11,CNC(=O)CCNC(=O)c1ccccc1N1CCOCC1,2.29%
12,O=C(c1ccc(O)c(Cl)c1)N1CCC(c2n[nH]c(C3CC3)n2)CC1,6.91%
13,COCC1COCCC12CCN(S(=O)(=O)c1cccnc1)CC2 (configuration not stated),6.62%
14,CCc1nnsc1C(=O)NCCC1CN(C(C)C)CCO1 (configuration not stated),-7.07%
15,c1nc2c(c(NC3CCC3)n1)CCNCC2,-1.28%
16,O=C1CC(c2ccc(F)cc2)c2cnn(C3CCCC3)c2N1 (configuration not stated),3.82%
17,O=C(O)c1cc2c(nc1-c1ccoc1)CCN(CC1CCOC1)CC2 (configuration not stated),-81.9%
18,CN1CCN([C@@H]2CN(C(=O)c3ccnnc3)[C@@H]3CCCO[C@H]23)CC1,7.16%
19,CS(=O)(=O)CCN(CCc1cccc(F)c1)C1CC1,11.4%
20,CC(C)c1nnc2n1CCN(CCC(=O)N1CCc3ccccc31)C2,-21.1%
21,Cc1cnn(CCNCc2cccnc2)c1,-0.265%
22,c1csc(N2CCCN(Cc3noc(C4CC4)n3)CC2)n1,3.41%
23,Cc1nc(N2CCCC2)nc2c1CCN(C(=O)C1CCCCC1)CC2,3.16%

row,SMILES,cytotoxicity at 10 µM
1,N#Cc1ccc(SCCC(=O)O)cc1,-2.85%
2,NC1(C(=O)N2CCC(c3cc(-c4ccccc4Cl)n[nH]3)CC2)CCC1,-3.66%
3,Oc1ccc(Br)c(CNc2cccc(-c3nnc[nH]3)c2)c1,-38.9%
4,O=C(CC1CCC2(CC1)CCN(Cc1ccncc1)CC2)N1CCCC1,6.72%
5,CC(C)C(NC(N)=O)C(=O)N1CCN(c2ccccc2Cl)C(=O)C1 (configuration not stated),-1.56%
6,CC(C)c1ccn(C2(C(=O)O)CCN(c3ccncc3F)CC2)n1,-0.679%
7,Cc1nn2c(N3CCS(=O)(=O)CC3)cc(-c3ccccc3)nc2c1C,-6.43%
8,Cc1ccc(CNC(=O)CCSCc2csc(C)n2)cn1,-10%
9,CN(C)c1ccc(CNC(=O)Nc2ccc(S(=O)(=O)C(F)F)cc2)cc1,9.25%
10,COCCCNC(=O)Cc1cc(-c2ccc3c(c2)OCO3)on1,57.7%
11,COC[C@@H]1CCCN1C(=O)c1cc(-c2ccc(OC)cc2)n[nH]1,13.2%
12,CC(C)COC(=O)N1CCCN(C(C)c2nc(C(C)C)no2)CC1 (configuration not stated),6.85%
13,O=C1CC2(CCN(CC3CC3)C2)CN1c1ccc2c(c1)OCO2 (configuration not stated),-2.47%
14,O=C(NC1CC1)C1CCCN(c2cccc(C(F)(F)F)n2)C1 (configuration not stated),2.43%
15,Cc1ccc(C(C)(O)CNC(=O)c2sccc2OC(F)F)o1 (configuration not stated),-1.34%
16,Cc1cnn(CC2CCCN2CC(=O)Nc2nccs2)c1 (configuration not stated),-4.34%
17,O=C1CC2(CCCCN2C(=O)c2cccs2)CN1CC1CC1 (configuration not stated),2.67%
18,CC(C)c1nc(CNc2nccc(CCC(F)(F)F)n2)cs1,1.24%
19,c1nc(N2CCCC(Cn3cncn3)C2)c2ccsc2n1 (configuration not stated),5.68%
20,CCCN1CCCn2nc(CNC(=O)CN(C)C3CCCC3)cc2C1,-0.992%
